Screens from PubChem BioAssay.
This is a sample that favours compounds with a hit; in the whole collection about 1.5% have one here.
Hck-Nef inh: inhibitors of human Hck kinase activated by Nef; P08631; Recombinant Hck-YEEI plus Nef, Z-Lyte FRET kinase assay; inhibition, % at 20 µM; hit rate 0.68% among 220,000; AID 463187;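 active = Hck-Nef kinase inhibition above about 50%, limit read from the data; inactive = inhibition below that limit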;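 also: 0% = DMSO with Hck plus Nef and 100% = Hck alone without Nef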
Runt-CBFb FRET: inhibitors of human RUNX1 Runt domain binding to CBFb; Q01196+Q13951; Cerulean-Runt/Venus-CBFb FRET ratio 530/480, 1 h; inhibition, % at 20 µM; hit rate 0.46% among 220,000; AID 1496;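 active = inhibition over about 50% at 20 µM in the single-dose screen, limit read from the data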;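 also: 0% = DMSO wells and 100% = excess unlabeled CBFb competitor control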
Target sequence (Q01196 whole entry, looked up, the tested form may be a part): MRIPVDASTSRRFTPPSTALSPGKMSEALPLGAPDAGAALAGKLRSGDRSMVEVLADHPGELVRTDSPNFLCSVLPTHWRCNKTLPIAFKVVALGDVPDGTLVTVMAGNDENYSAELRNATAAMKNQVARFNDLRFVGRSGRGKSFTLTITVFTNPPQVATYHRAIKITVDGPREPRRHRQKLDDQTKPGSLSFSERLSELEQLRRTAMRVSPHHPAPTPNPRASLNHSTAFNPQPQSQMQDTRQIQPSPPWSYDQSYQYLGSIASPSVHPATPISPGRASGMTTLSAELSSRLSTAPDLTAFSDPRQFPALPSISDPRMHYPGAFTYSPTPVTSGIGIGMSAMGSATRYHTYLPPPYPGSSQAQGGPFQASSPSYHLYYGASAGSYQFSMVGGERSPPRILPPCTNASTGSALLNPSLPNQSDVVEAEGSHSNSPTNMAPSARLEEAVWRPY
Target sequence (Q13951 whole entry, looked up, the tested form may be a part): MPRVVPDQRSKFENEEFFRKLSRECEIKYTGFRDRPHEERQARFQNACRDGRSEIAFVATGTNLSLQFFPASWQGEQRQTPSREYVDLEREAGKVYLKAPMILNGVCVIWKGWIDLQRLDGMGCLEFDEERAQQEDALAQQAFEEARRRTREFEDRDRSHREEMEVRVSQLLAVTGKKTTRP
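Measured by: fluorescence energy transfer, 422 nm excitation, 530/480 nm emission; Assay system: Cerulean-Runt domain; Medium: Tris pH 7.5 buffer with BSA; Measure: loss of energy transfer signal; Controls: 5 µM unlabeled CBFb as full-inhibition high control; Incubation: protein complex preformed 1 h, compound exposure 1 h, room temperature, dark.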
Runt-SMMHC FRET: inhibitors of human RUNX1 Runt domain binding to CBFb-SMMHC | Q01196+Q13951 | inhibition, % at 20 µM | Cerulean-Runt/Venus-CBFb-SMMHC FRET ratio 530/480, 1 h | hit rate 0.74% among 220,000;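 active = mean inhibition across duplicate retests at 20 µM reaching about 50%, limit read from the data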;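 also: 0% = DMSO wells and 100% = wells with excess untagged CBFb-SMMHC; inhibitors lower the FRET ratio by blocking Runt binding to CBFb-SMMHC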
CaV13 FRET inh: Primary screen for inhibitors of IQ motif and Ca2+-dependent inactivation inhibitor domain binding in CACNA1D, Förster resonance energy transfer in living cells, …. HEK cells, CFP/YFP FRET ICDI-IQ, plate reader, 10 min; percent FRET-ratio fall versus neutral wells. inhibition, % at 12.3 µM. hit rate 0.098% among 340,000;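 active = mean replicate inhibition of at least 30% and at least 1% of replicates passing that level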;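 also: 0% = median of the neutral control wells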
RanGTP-Imp inh: disruptors of Ran-importin-beta complex formation – biochemical, FRET, CFP-Ran, YFP-importin-beta, homogeneous, primary screen; cell-free CFP-Ran/YFP-importin-beta FRET ratio; inhibition, % (test concentration not listed); hit rate 1.1% among 300,000; AID 2216;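 active = more than half of the replicate wells show a fall in the fluorescence ratio signal beyond about 16%, limit read from the data, passing the limit was not always enough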;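 also: 0% = DMSO wells and 100% = Ran loaded with GDP instead of GTP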
Hck-Nef confirm: Hck-Nef kinase inhibition, confirmation; shares compounds with Hck-Nef inh; Recombinant Hck-YEEI:Nef, Z-Lyte FRET kinase assay; calls only at 10 µM; hit rate 28% among 1,300;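 active = average inhibition of at least 50%, with Z-scores no higher than 3 in both the phospho-tyrosine peptide and fluorescence counterscreens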
* hit, by the source's call; i = inactive; u = inconclusive; x = not tested or not shown; + = active, no number.

SMILES	Hck-Nef inh	Runt-CBFb FRET	Runt-SMMHC FRET	CaV13 FRET inh	RanGTP-Imp inh	Hck-Nef confirm
COc1cccc(=O)c2c(C)n(CC(=O)c3ccccc3)c(C)c12	53*	-4	-35	-5	1	i
Cc1cccc(NC(=O)COC(=O)CN2CCCCCC2=O)c1C	x	x	x	-5	x	x
Cc1ccc(NC(=O)Cn2c(O)c(N=NC(=O)c3cc([N+](=O)[O-])ccc3O)c3ccccc32)cc1	68*	-11	-21	x	-1	+
COc1cc(/C=C(/C#N)c2nc3ccccc3[nH]2)ccc1OCc1ccc(C(=O)O)o1	56*	50	63*	-8	6	+
CCn1c2ccccc2c2c3ncc4cccn4c3ccc21	95*	-35	88*	2	68*	i
FC(F)(F)c1cccc(NC(=S)N2CCN(c3cccc(C(F)(F)F)c3)CC2)c1	1	30	-6	-5	-3	x
Cc1ccc2nc(N3CC(C)OC(C)C3)nc(-c3ccccc3)c2c1 (centres undefined)	x	x	x	-14	u	x
Cc1cccc(NC(=O)C2C3C=CC(O3)C2C(=O)O)c1 (centres undefined)	x	x	x	x	-2	x
N/C(=N\N=C\c1ccnc2ccccc12)SC1CC(=O)N(c2ccc(Br)cc2)C1=O (centres undefined)	66*	-5	-7	x	-4	+
Cc1cc(=O)oc2c(CN3CCN(CCO)CC3)c(O)ccc12	x	x	x	-2	0	x
COC(=O)NC(Nc1sc2c(c1C(N)=O)CCCC2)(C(=O)OC)C(F)(F)F (centres undefined)	4	11	2	-4	5	x
O=C(Nc1nnc(SCc2c(Cl)cccc2Cl)s1)c1ccc2ncsc2c1	110*	0	0	x	0	+
[O-][n+]1c2ccccc2cc2ccccc21	x	x	x	-2	79*	x
O=C(CN1CC[n+]2c(-c3ccccc3)csc21)c1ccc(Br)cc1	67*	5	3	-5	0	+
CCCNC(=O)COC(=O)c1cc2c(=O)n3ccccc3nc2s1	51*	83*	121*	-19	6	i
COc1ccc(-c2nnn(CC(=O)NCCc3ccc(OC)c(OC)c3)n2)cc1	97*	0	-1	0	1	i
N#Cc1c(Nc2ccccc2)sc(C(=O)c2ccccc2)c1N	-1	1	-1	x	1	x
NC(=O)C1CCCN(C(=O)c2ccc(NC(=O)c3cccs3)cc2)C1 (centres undefined)	x	x	x	-3	x	x
CSc1c2c([nH]c(=O)c1C#N)-c1ccccc1CC2	x	x	x	-5	x	x
CC(=O)COc1ccc2cc(-c3ccccc3)c(=O)oc2c1	x	x	x	-1	7	x
C[C@H](NC(=O)c1nc[nH]c1C(=O)N[C@@H](Cc1ccccc1)C(=O)OCc1ccccc1)C(=O)OCc1ccccc1	x	x	x	15	0	x
CCOC(=O)Cc1c(C)c2c(O)cc(O)cc2oc1=O	50*	40	68*	-4	8	i
O=C(Nc1sc2c(c1C(=O)NC1CCCCC1)CCC2)c1ccco1	18	4	12	-6	56*	x
CCN(CCOC(=O)Nc1ccc(Cl)cc1)C(=O)Nc1ccc(Cl)cc1	x	x	x	-11	x	x
Cc1ccc(N2CC(C(=O)Nc3nc4ccc(S(C)(=O)=O)cc4s3)CC2=O)cc1C (centres undefined)	x	x	x	-5	-1	x
CCOC(=O)C1=C(C)NC(C)=C(C(=O)OCC)C1c1cccc(C)n1	10	2	5	-4	3	x
CCOC(=O)c1cccc(NC(=O)C2CCCN(c3nnc(N4CCCC4=O)s3)C2)c1 (centres undefined)	x	x	x	-3	0	x
NC(COCc1ccccc1)c1csc(Nc2ccc(S(N)(=O)=O)cc2)n1 (centres undefined)	x	x	x	-6	x	x
O=C(Nc1ccc(Cl)cc1)C1C2CCCCC21 (centres undefined)	x	x	x	20	2	x
COc1cc2ncnc(NCc3ccc(C)o3)c2cc1OC	78*	13	9	-5	3	i
